From PMC8791284 (SLAS discovery : advancing life sciences R & D, 2021)

Assays:
[1] = test system: CDK9 (Ser2-RNA polymerase II phosphorylation); test: Western blot of phospho-Ser2 RNA polymerase II in KRAS^G12D MEFs; assay type: cell-based, mouse; conditions: 6 h, 0.1, 1 and 10 μM
[2] = test system: KRAS^G12D-expressing MEFs; test: ATP-based cell viability assay; design: species or system mouse; conditions: Suppl. Fig. S3
Outline: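 KRAS^G12D- and HRAS^WT-expressing mouse embryonic fibroblasts are dispensed onto plates pre-spotted with test compound from 10 mM stocks. Test compound is used at 5 μM final for the primary screen, or as serial dilutions for dose–response. After 72 h, CellTiter-Glo reagent is added, incubated 15 min, and luminescence is read. Each plate is checked by Z' factor and carries a reference HSP-90 inhibitor dose–response.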

[3] = test system: BRAF^V600E-expressing MEFs; test: Cell proliferation assay, BRAF^V600E MEFs; assay type: cell-based, mouse; conditions: versus other MEF panel lines, Fig. 1E

SMILES	phosphorylation level of Ser2-RNA polymerase II [1]	sensitivity of KRAS^G12D MEFs versus HRAS^WT MEFs in cell viability assay [2]	specific activity against BRAF^V600E-expressing MEFs [3]
CC(C)(C)c1cnc(CSc2cnc(NC(=O)C3CCNCC3)s2)o1 [SNS032]	diminished the Ser2 phosphorylation level in a dose-dependent manner	more sensitive	
CCCS(=O)(=O)Nc1ccc(F)c(C(=O)c2c[nH]c3ncc(-c4ccc(Cl)cc4)cc23)c1F [vemurafenib]			showed specific activity
CC(C)(C)c1nc(-c2cccc(NS(=O)(=O)c3c(F)cccc3F)c2F)c(-c2ccnc(N)n2)s1 [dabrafenib]			showed specific activity
